Converted amounts (≈) assume the structure as drawn. The source made the active and inactive calls. No cut-off for these calls is given here. Starred links: 1 amine or outer side, 2 acyl side, 3 side chain; linkers in the order of their positions; H or OH if unused. Non-standard residues stand in square brackets, D forms with d. Residues, ends and D or L forms follow the SMILES beside them. *: point of attachment. X6 = C[C@H](CO[C@H](CC1C[C@H]2CC[C@@H](C1)C2)[C@@H](C)C(=O)[*:2])N[*:1]; X3 = C[C@H](CO[C@H](CC1CC2(CCC2)C1)[C@@H](C)C(=O)[*:2])N[*:1]; X1 = CCCCCC[C@@H](OC[C@@H](C)N[*:1])[C@@H](C)C(=O)[*:2]; X9 = CCCCCC[C@@H](OCCN[*:1])[C@@H](C)C(=O)[*:2]; Cyclobutyl(trans-3-NH2) = N[C@H]1C[C@H](*)C1; X4 = CCCCCCN(CCN[*:1])[C@@H](C)C(=O)[*:2]; Gly(cHept) = N[C@H](C(=O)O)C1CCCCCC1; aThr = C[C@H](O)[C@H](N)C(=O)O; NMeL = CN[C@@H](CC(C)C)C(=O)O; Chg = N[C@H](C(=O)O)C1CCCCC1; NMeNva = CCC[C@H](NC)C(=O)O; X2 = NC[C@H]1C[C@H](*)C1; Dap = NC[C@H](N)C(=O)O
Columns and labels:
[1] = Stability of the compound in rat plasma assessed as parent compound remaining after 24 hrs; assay type: ADME, cell-free; conditions: read-out: Stabilty
Method in brief: (§1)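 Test compound incubated for 24 hour in human, rat or mouse plasma. Stability is reported as the percentage of parent compound remaining.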

Enterobacter cloacae = assay: Inhibition of LspA in Enterobacter cloacae assessed as inhibition of bacterial growth
[2] = Clearance in mouse liver microsomes; assay type: ADME, Microsome
Method in brief: (§2)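 Intrinsic clearance in rat or mouse liver microsomes, expressed in mL/min/kg.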

[3] = Protein binding in mouse plasma; assay type: ADME, cell-free; conditions: for fraction unbound: read-out: PPB (converted)
[4] = Stability in mouse plasma assessed as esterase-mediated compound hydrolysis by measuring parent compound remaining after 6 hrs; assay type: ADME, cell-free; conditions: read-out: Stabilty
Method in brief: (§3)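 Test compound incubated for 6 hour in human or mouse plasma. Stability is reported as the percentage of parent compound remaining.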

[5] = Stability of the compound in mouse plasma assessed as parent compound remaining after 24 hrs; assay type: ADME, cell-free; conditions: read-out: Stabilty; method in brief: as §1
Jurkat = assay: Cytotoxicity against human Jurkat cells; assay type: cell-based
Method in brief: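 Jurkat cell growth assay. Result reported as antiproliferative EC50.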

Klebsiella pneumoniae = assay: Inhibition of LspA in Klebsiella pneumoniae assessed as inhibition of bacterial growth
Acinetobacter baumannii = assay: Inhibition of LspA in Acinetobacter baumannii assessed as inhibition of bacterial growth
[6] = Lipophilicity, logD of the compound at pH 7.4; conditions: buffer, pH 7.4, logD
[7] = Half life in iv dosed mouse; assay type: ADME, organism-based; conditions: in vivo
Escherichia coli CFT073 = assay: Inhibition of LspA in wild type Escherichia coli CFT073 assessed as inhibition of bacterial growth
Method in brief: (§4)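 Read-out is the minimum inhibitory concentration, reported in µM.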

[8] = Clearance in iv dosed mouse; assay type: ADME, organism-based; conditions: in vivo
[9] = Clearance in rat liver microsomes; assay type: ADME, Microsome; method in brief: as §2
Pseudomonas aeruginosa = assay: Inhibition of LspA in Pseudomonas aeruginosa assessed as inhibition of bacterial growth
[10] = Protein binding in rat plasma; assay type: ADME, cell-free; conditions: for fraction unbound: read-out: PPB (converted)
[11] = Stability of the compound in human plasma assessed as parent compound remaining after 24 hrs; assay type: ADME, cell-free; conditions: read-out: Stabilty; method in brief: as §1
[12] = Growth inhibition of Staphylococcus aureus USA300
Escherichia coli [13] = assay: Inhibition of LspA in Escherichia coli CFT073imp4213 harboring outer membrane-permeable mutant assessed as inhibition of bacterial growth; method in brief: as §4
[14] = Clearance in iv dosed rat; assay type: ADME, organism-based; conditions: in vivo
[15] = Half life in iv dosed rat; assay type: ADME, organism-based; conditions: in vivo
[16] = Stability of the compound in human plasma assessed as parent compound remaining after 6 hrs; assay type: ADME, cell-free; conditions: read-out: Stabilty; method in brief: as §3
[17] = Stability of the compound in mouse plasma assessed as parent compound remaining after 6 hrs; assay type: ADME, cell-free; conditions: read-out: Stabilty; method in brief: as §3
[18] = Protein binding in plasma of iv dosed mouse infected with Escherichia coli 25922 assessed as free fraction; assay type: ADME, organism-based
[19] = Drug concentration in blood of iv dosed mouse infected with Escherichia coli 25922 infused for 20 hrs; assay type: ADME, organism-based; conditions: read-out: Ct
Method in brief: (§5)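 Neutropenic mouse thigh model infected with E. coli 25922. Compound given by IV infusion over 20 hour. Average blood concentration was measured during the infusion, and thigh CFU was compared with vehicle-treated animals.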

Escherichia coli [20] = assay: In vivo inhibition of LspA in Escherichia coli 25922 infected in iv infused mouse neutropenic thigh infection model assessed as reduction in CFU infused for 20 hrs; assay type: functional, organism-based; conditions: ATCC 25922; method in brief: as §5
[21] = test system: Escherichia coli ATCC 25922; assay: Inhibition of LspA in wild type Escherichia coli 25922 assessed as inhibition of bacterial growth; method in brief: as §4
[22] = Unbound drug concentration in plasma of iv dosed mouse infected with Escherichia coli 25922; assay type: ADME, organism-based; conditions: in vivo
Method in brief: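 Same infected neutropenic mouse thigh model (E. coli 25922, 20 hour IV infusion). Unbound concentration was derived from the average blood concentration and the free fraction in mouse plasma.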

SMILES	remaining at 24 h [1] [%]	MIC (Enterobacter cloacae) [µM]	CLhep predicted [2] [mL/min/kg]	remaining at 24 h [5] [%]	EC50 (Jurkat) [µM]	MIC (Klebsiella pneumoniae) [µM]	MIC (Acinetobacter baumannii) [µM]	logD [6]	half-life [7] [h]	MIC (Escherichia coli CFT073) [µM]	clearance [8] [mL/min/kg]	CLhep predicted [9] [mL/min/kg]	MIC (Pseudomonas aeruginosa) [µM]	remaining at 24 h [11] [%]	MIC [12] [µM]	MIC (Escherichia coli [13]) [µM]	fraction unbound [3]	clearance [14] [mL/min/kg]	half-life [15] [h]	fraction unbound [10]	other results
CCCCCC[C@H]1OC(=O)CNC(=O)[C@H]([C@H](C)O)NC(=O)[C@H](CO)NC(=O)[C@H]([C@H](C)CC)NC(=O)[C@H](CC(C)C)N(C)C(=O)[C@@H]1C	1	100 (≈ 65.6 µg/mL)	81	2	> 50	> 100	> 100	3.1	0.3	44 (≈ 28.9 µg/mL)	286	37	> 100	100	> 100	0.25 (≈ 0.164 µg/mL)					Stabilty [3]: Unstable; remaining at 6 h [4]: 49%; Stabilty [10]: Unstable
CCCCCCN1CCNC(=O)[C@H](CO[C@H]2C[C@H](N)C2)NC(=O)[C@H](CN)NC(=O)[C@H](C2CCCCC2)NC(=O)[C@H](CC(C)C)N(C)C(=O)[C@@H]1C (cyclo([Chg][Dap]S(Cyclobutyl(trans-3-NH2))[X4][NMeL]))	60		34	95	> 100	100 (≈ 70.7 µg/mL)	> 100	1		6.3 (≈ 4.45 µg/mL)		26	> 100	110	100 (≈ 70.7 µg/mL)		0.03	8.7	1.6	0.043	
CCCCCC[C@H]1OCCNC(=O)[C@H]([C@H](C)O)NC(=O)[C@H](CN)NC(=O)[C@H](C2CCCCC2)NC(=O)[C@H](CC(C)C)N(C)C(=O)[C@@H]1C (cyclo([Chg][Dap][aThr][X9][NMeL]))										8.7 (≈ 5.8 µg/mL)					100 (≈ 66.7 µg/mL)	0.14 (≈ 0.0934 µg/mL)					remaining at 6 h [16]: 99%; remaining at 6 h [17]: 96%
CCC[C@H]1C(=O)N[C@@H](C2CCCCCC2)C(=O)N[C@@H](CN)C(=O)N[C@@H](CO[C@H]2C[C@H](N)C2)C(=O)N[C@H](C)CO[C@H](CC2CC3(CCC3)C2)[C@@H](C)C(=O)N1C (cyclo([Dap]S(Cyclobutyl(trans-3-NH2))[X3][NMeNva][Gly(cHept)]))	90	6.3 (≈ 4.79 µg/mL)	48	84		8.8 (≈ 6.69 µg/mL)	18 (≈ 13.7 µg/mL)	2.2	4	2.2 (≈ 1.67 µg/mL)	11	28	71 (≈ 54 µg/mL)	103	25 (≈ 19 µg/mL)		0.007	40	3.2	0.022	
CCC[C@H]1C(=O)N[C@@H](C2CCCCCC2)C(=O)N[C@@H](CN)C(=O)N[C@@H](CO[C@H]2C[C@H](N)C2)C(=O)N[C@H](C)CO[C@H](CC2C[C@H]3CC[C@@H](C2)C3)[C@@H](C)C(=O)N1C (stereo partly drawn) (cyclo([Dap]S(Cyclobutyl(trans-3-NH2))[X6][NMeNva][Gly(cHept)]))	94	3.1 (≈ 2.4 µg/mL)	41	95	> 100	8.8 (≈ 6.81 µg/mL)	25 (≈ 19.4 µg/mL)	1.7	2.1	0.78 (≈ 0.604 µg/mL)	17	21	100 (≈ 77.4 µg/mL)	99	50 (≈ 38.7 µg/mL)		0.003	15	5.8	0.026	
CCCCCC[C@H]1OC[C@@H](C)NC(=O)[C@H](CO[C@H]2C[C@H](CN)C2)NC(=O)[C@H](CN)NC(=O)[C@H](C2CCCCCC2)NC(=O)[C@H](CCC)N(C)C(=O)[C@@H]1C (cyclo([Dap]S(X2)[X1][NMeNva][Gly(cHept)]))	96	6.3 (≈ 4.73 µg/mL)	43	101	> 100	18 (≈ 13.5 µg/mL)	18 (≈ 13.5 µg/mL)	1.6	4	3.1 (≈ 2.33 µg/mL)	2.9	20	100 (≈ 75 µg/mL)	98	50 (≈ 37.5 µg/mL)	0.048 (≈ 0.036 µg/mL)	0.011			0.033	fraction unbound [18]: 0.011; concentration at 20 h [19]: 27 µM; Activity (Escherichia coli [20]): inactive; MIC [21]: 3.1 µM (≈ 2.33 µg/mL); Cp(f) [22]: 0.3 µM

Source: ChEMBL document CHEMBL4665734, “Optimization of globomycin analogs as novel gram-negative antibiotics” (Bioorg Med Chem Lett, 2020)
